Measurements reported in the EternaBench riboswitch data.

System: MS2 coat protein
Assay: apparent Kd, MS2 coat protein; higher = weaker binding; RNA-MaP array; FMN 200 µM where present
Method in brief: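 Stalled E. coli RNA polymerase produced the designs on Illumina sequencing-chip clusters. SNAP-549-labelled MS2 coat protein was added from 0.7 or 1.5 nM, doubling to 3 µM, without and then with constant ligand, in 100 mM Tris-HCl pH 7.5, 80 mM KCl, 4 mM MgCl2, BSA, DTT, yeast tRNA and Tween-20. The apparent Kd is the median of filtered per-cluster fits of green signal normalised to red-channel RNA signal and control-cluster median Fmax.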

[1] = designed as: ON switch for flavin mononucleotide, no ligand
[2] = ligand present: flavin mononucleotide, designed as: ON switch for flavin mononucleotide
[3] = designed as: OFF switch for flavin mononucleotide, no ligand
[4] = ligand present: flavin mononucleotide, designed as: OFF switch for flavin mononucleotide

Sequence | apparent Kd [1] | apparent Kd [2] | apparent Kd [3] | apparent Kd [4]
ACAUGAGGAUCACCCAUGUUCACAUAGGAUAUUGAUUAUAUUGGUUUUAGAAUAGUAAUUAACCUCAAGAAGGAUGCCAGAUCU | 0.0137 µM | 0.0101 µM |  | 
GGUGCAUAUGAGAAGGCGGUCAUGAAACAUGAUCGAGGAUAUCAUGUAAACAUGAGGAUCACCCAUGUAUGGGAAUAAUGCACC | 0.238 µM | 0.016 µM |  | 
UAAACACCCUCAUGUGCCUGAGGACAUGAGGAUCACCCAUGUAAGGAUAUAGCCAUUAAAUCUAACUAGAAGGUAUAGGACAUC |  |  | 0.925 µM | 0.54 µM
AGAUAACAUGUAGGAUAUCGAGGCCUGAGGCCUCGAGAAGGACAUGAGGAUCACCCAUGUUUGCCGAGCAUGGAAUCCCGCACU |  |  | 0.0586 µM | 0.425 µM
GGGCCCGGUGUGAGGAUAUGGGCCCGGAAACGGGCCCAGAAGGCACAUGAGGAUCACCCAUGUAAGCCGGGCCC |  |  | 0.0154 µM | 0.0157 µM
CAGUACUGAGGAUAUACAUGAGGAUCACCCAUGUCUUAAAAGUAGGAUACUACUAUUAGUAGAAGGCAGUACUG |  |  | 0.0132 µM | 0.0349 µM
UUCGUGCAGCUUUGCUGUACGCGUACAUGAGGAUCACCCAUGUAGGAUAUGGUACGCUUUGCGUGCUAGAAGGAUAUGGAAAGG |  |  | 0.0147 µM | 0.0166 µM
UUCAGGGAUCAAGGAUAUCUAUACUCAUGCGGACAUGAGGAUCACCCAUGUUGAUUACCCAUGAGGGAGAAGGUGAACAUGAGG | 0.0313 µM | 0.0187 µM |  | 
AAAAAAAAAAGUCAGGAUAUACAAAUUUUUACAUGAGGAUCACCCAUGUUAAAGAAAAAAAAAAAGUAGAAGGGACAAAAAAAAAA | 0.0251 µM | 0.0149 µM |  | 
GUUAGUUAAGGAUAUACAGGGAGCCGCGGCGUCUCGCCGCAACAUGAGGAUCACCCAUGUAGAAGGUAGCCAUU |  |  | 0.0313 µM | 0.0666 µM
GUUCGGGCAGGAUAUACAUGAGGAUCACCCAUGUGUGUCCAUACGCGUGAGUCCUCGUGUAGAAGGGUUUGGGC |  |  | 0.0232 µM | 0.0174 µM
GCGUUCUUGUAGAAGGUACAUACGACAUCUUAUAAACGCAUGACACAUGAGGAUCACCCAUGUUGUAAGGAUAUACAUGAACGC | 0.00888 µM | 0.00805 µM |  | 
CCUAAACAUGAGGAUCACCCAUGUGAGGAUAUGAUGCGAAUAAAGAAAGAAGAAAGCAUCAGAAGGCACAUAGG |  |  | 0.173 µM | 0.27 µM
GUAUGGAGUACAGGAUAUGUUAGUUUUAAGUGUAUUGGUUAUUACUUAAUUACAGAAGGGUAUUACAUGAGGAUCACCCAUGUA | 0.0136 µM | 0.0106 µM |  | 
CUAUUGGUAACAGGAUAUAUGAGUCCUACAUGAGGAUCACCCAUGUAGGUGAUCAAACGUGAUUAGUAGAAGGGUUACCAAUAG | 0.0156 µM | 0.00777 µM |  | 
UCCGUACUAGGAUAUACAGCAAAAUCAAACAAAUUCCUCAAACAUGAGGAUCACCCAUGUAGAAGGAGUACCAA |  |  | 0.0174 µM | 0.0147 µM
GUGGUCAGACAUGAGGAUCACCCAUGUGGAAUAAAUAAGGAACAGGAUAUGGAAUAUAGGAUAUACCAGAAGGGUUGGUUGGUG | 0.0723 µM | 0.0824 µM |  | 
AGGAGGUCAGGAUAUGCAUGGCGGGACUUGCGUCGUGGCGUGCAGAAGGGACAUGAGGAUCACCCAUGUGGAGU |  |  | 0.113 µM | 0.139 µM
GGUCCAACAUGAGGAUAUAGCACCUUAUUGGUGCUAGAAGGCGUGUCGGUAGACAUGAGGAUCACCCAUGUAUUACAUUGGACC | 0.0932 µM | 0.0224 µM |  | 
GCAUUGAUAGCAGGAUAUAUGUUUCCUACAUGAGGAUCACCCAUGUAGGUGAUCAGCCGAGAAAAGUAGAAGGGCUAUCAAUGC | 0.0156 µM | 0.0141 µM |  | 
AACAGCUCGUCAGGAUAUAUUAUAUUUAUAUGGAUUAAUGUACAUGAGGAUCACCCAUGUAGUUAGUAGAAGGGACGAGCUGAA |  |  | 0.0084 µM | 0.0108 µM
AGCAUGGUAGGAUAUACGGAACAUUAGGGUUUGUUAUGUGGACAUGAGGAUCACCCAUGUAGAAGGGCCGUGCA |  |  | 0.0356 µM | 0.0675 µM
UAGGUUCGAGGAUAUACAUAGAUACAGAUACAUGUAGACGUACAUGAGGAUCACCCAUGUAGAAGGCGAAUAUA |  |  | 0.0809 µM | 0.186 µM
CCGUAGUACUGGGAUCCGGGCCUACAUGAGGAUCACCCAUGUCAGGAUAUACGCGAGAUAAAUACGUAGAAGGGACACAGAUGA |  |  | 0.0197 µM | 0.0331 µM
UUGUUCCAUGUAGGAUAUGCAUAUUCUUAUUAUGCAGAAGGACAUGAGGAUCACCCAUGUAUGUUAUUAUUAUAUGUUACAUGU |  |  | 0.0723 µM | 0.392 µM
GGGCCACAUGAGGAUCACCCAUGUAAACCCGUGCUCAGGGCACAGGAUAUGGGCCUGGAUGAGGCCCAGAAGGGUGGUCUGGCC | 0.0401 µM | 0.0163 µM |  | 
GUCGGAAACGACAAUGAUAGGACUGAGGAUAUACAUAAGUAAGUCCUUACAUGAGGAUCACCCAUGUAGAAGGCAGUCCUAUCU |  |  | 0.0439 µM | 0.502 µM
AUAGCUCUCUAGAAGGACCAAGCAGUAUACCAUCAGGUAUAUACGCUAGGUAGGAUAUGGGACAUGAGGAUCACCCAUGUGUAG | 0.0539 µM | 0.0339 µM |  | 

Sequence | apparent Kd [1] | apparent Kd [2] | apparent Kd [3] | apparent Kd [4]
GGAUUUACUGAGGAUAUUGCAUUACCCGAUUGAUAAGAAGGCAGAACAUGAGGAUCACCCAUGUGGGUAGUCAA |  |  | 0.0174 µM | 0.0164 µM
GAGUGACAUGAGGAUCACCCAUGUGAGGAUAUCGGACGGACCUAGUUAACUUCCGCCGCGAGAAGGCACAUCGG |  |  | 0.0987 µM | 0.0338 µM
GAUUGAGAGCAGGAUAUCUUAGAAAUGUAUGAAAGAGAAGGGCUCACAUGAGGAUCACCCAUGUGGUCCUAGAU |  |  | 0.0327 µM | 0.256 µM
GCCAGGCAUGUAGGAUAUCCAUUGCGUCGCGUUGGAGAAGGGCAGCACACAUGAGGAUCACCCAUGUGGUCUCCCAUGAUGUGU |  |  | 0.209 µM | 0.223 µM
UGUUGUAUUACAGGAUAUCUAUGAUUUUUAUCUAGAGAAGGGUAUUCACAUGAGGAUCACCCAUGUAUAUACGAGGAAGUUGUG | 0.0312 µM | 0.0306 µM |  | 
UGAUCGAGAGAUCUUAGAUUCUGGUAGGAUAUACAUUAUAUAAGAUAUACAUGAGGAUCACCCAUGUAGAAGGACUAGAGUCUA |  |  | 0.00647 µM | 0.00739 µM
GUCAGCUCGUGAGGAUAUACAACACUGCUUCGGCAGUGUAUUAAGGUCACAUGAGGAUCACCCAUGUAGAAGGCACGAGCUGAU |  |  | 0.00812 µM | 0.105 µM
UUCAUGUGAGGAUAUGUGUACUGUUUUUUGUUUAGAUGUACACAGAAGGCACAUGAGGAUCACCCAUGUAGUAC |  |  | 0.0495 µM | 0.0204 µM
GCGUACAUCGGAGGAUAUCAUGUAAAUACAUGAGGAUCACCCAUGUCGAUGGAGACAUCGGAGAUUGAGAAGGCCGAUGUACCG | 0.157 µM | 0.00842 µM |  | 
AGAUCACAUGAGGAUCACCCAUGUGAGGAUAUGGACUGAAGAGCUUCGGCUCUUCAGUCCAGAAGGCACUAUGA |  |  | 0.0273 µM | 0.035 µM
CAACCACAUGAGGAUCACCCAUGUGAGGAUAUGAUACUAUGUACUUCGGUACAUAGUAUCAGAAGGCACAGGUG |  |  | 0.082 µM | 0.0734 µM
UAGACACUUACAGGAUAUAGGGCAGAGGGUGCCCUAGAAGGGUGAACAUGAGGAUCACCCAUGUAUGUGUCUGAUUAGAAGGCA | 0.0362 µM | 0.0694 µM |  | 
AAAAAACAUGAGGAUCACCCAUGUCUUCGGACGUGAGGAUAUGUACAGACUUCGGUCUGUACAGAAGGCAUGUCAA | 0.212 µM | 0.0259 µM |  | 
GCGAUGAUCGAGAAGGCCACUACAUGAGGAUCACCCAUGUCGUGGUGUAUUGGAGGAUAUCGAUCGGCGUCUUAUGAGGACAUG |  |  | 0.00502 µM | 0.00826 µM
ACUGGUCAAGGAUAUACAAUCGUGCUUCGGCACGUAAGAUCACAUGAGGAUCACCCAUGUAGAAGGUGACCAGU |  |  | 0.0386 µM | 0.47 µM
UUAUACGUUGAGGAUAUGCGACUUAGUAUAGUUGUAGAAGGCGAUACAUGAGGAUCACCCAUGUUUAUGGGCAU |  |  | 0.22 µM | 0.3 µM
UUUUUUUUACAGAAGGGAAUCAUGAUUUUUUGUUUUUACAUGAGGAUCACCCAUGUUUAUCUUUUUCAGGAUAUGUAUUUUUUU | 0.0613 µM | 0.032 µM |  | 
GCCGGGUGGGUAGGAUAUGGCUAUGUCUCAUUGCUAGAAGGACCAACUGCUACAUGAGGAUCACCCAUGUCGUAGUGCACCCGG | 0.138 µM | 0.0289 µM |  | 
AAUUAGUGAGGAUAUACGGGAGGGAGGGAGGGAGGGAGGGAGUAGAAGGCACAUGAGGAUCACCCAUGUAAUUA |  |  | 0.0151 µM | 0.0227 µM
UGGUACUAGGGAGGAUAUGGGAAGAUACAUGAGGAUCACCCAUGUUUAAGAAUGCCGAGACGCAACUAGAAGGCCCUAGUACCU | 0.354 µM | 0.0209 µM |  | 
AUAUUUAAUGAGGAUAUCGUUGCGGGUACGUAGCGAGAAGGCAUUACAUGAGGAUCACCCAUGUAGUGUGGGUU |  |  | 0.0213 µM | 0.0683 µM
GCUAUCGAUGUAGGAUAUGCUAGGGAAACCCUGGCAGAAGGACAUGAGGAUCACCCAUGUCAAUGGAUGAAGAGAAGAGAUGGC |  |  | 0.0278 µM | 0.122 µM
CCUAAGGAGGCAGGAUAUAGUGUGGUGGCCGGGCUCCCACGGCGAGCGGCACUAGAAGGGUCGUUACAUGAGGAUCACCCAUGU | 0.0127 µM | 0.0116 µM |  | 
CGAUAAAGGUGAGGAUAUGAGAAUAGAAAGAAAUCAGAAGGCACACAUGAGGAUCACCCAUGUGAGUUCUUGAGAUUACAUGGU |  |  | 0.0149 µM | 0.0151 µM
AAAUUUUGUCAAGGAUAUGUAUAAUUGAUUUGAAAACAUGAGGAUCACCCAUGUAUAUUGUGGGAACAGAAGGUGAAUAAGUAA |  |  | 0.209 µM | 0.19 µM
AAGGUACAUGAGGAUCACCCAUGUGGGUCGGUCGCAGGAUAUCGCCGUUGGCCCUGGCGGCGAGAAGGGUGCCGAA | 0.375 µM | 0.0611 µM |  | 
GCGUUCUUGUAGAAGGUACAUACGACAUCUUAUAAACGCUUGACACAUGAGGAUCACCCAUGUUGUAAGGAUAUACAUGAACGC | 0.00682 µM | 0.00703 µM |  | 
